From ChEMBL document CHEMBL4145554, “Structure-activity relationships of talaumidin derivatives: Their neurite-outgrowth promotion in vitro and optic nerve regeneration in vivo” (Eur J Med Chem, 2018)
Activity calls are given as the source filed them. The calls are words filed in the database; no cut-off is given here.

Assays:
PC-12 = assay: Neurite-outgrowth promoting activity in NGF-differentiated rat PC12 cells assessed as increase in neurite length at 30 uM after 4 days by methylene blue staining based phase contrast microscopic method; type: functional, cell-based
Summary of the method: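 Cells seeded at 8 × 10^3 cells/cm2 in DMEM/10% HS/5% FBS/antibiotics, 24 h, 37 °C, 5% CO2; medium then switched to DMEM/2% HS/1% FBS with test sample plus 2 ng/mL NGF for 4 days, triplicate wells. Fixed in 4% paraformaldehyde, methylene blue stained; longest neurite of 5 differentiated cells in 5 random images per well measured, ≥100 cells per sample; Dunnett's t-test.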

Mus musculus = assay: In vivo neurite-outgrowth promoting activity in C57BL/6 mouse assessed as regeneration of injured optic nerve by measuring GAP-43 positive axons extending over injury site at 30 uM measured 2 weeks post optic nerve injury by fluorescence microscopic method; type: functional, organism-based
Summary of the method: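 Male mice, 9 weeks old, anesthetized with intraperitoneal sodium pentobarbital (30e40 mg/kg); optic nerve crushed with forceps 1 mm behind the eyeball. Longitudinal […] cryosections (OCT) stained with anti-GAP43 (1:250) plus fluorescent secondary; regenerating axons counted manually at […] from injury site, ≥8 sections per condition, 6 mice/group; Dunnett's t-test versus injury.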

Compound | Activity (PC-12) | Activity (Mus musculus)
Cc1c(-c2ccc3c(c2)OCO3)oc(-c2ccc3c(c2)OCO3)c1C | Active | –
COc1cc([C@H]2O[C@@H](c3ccc(O)c(OC)c3)[C@@H](C)[C@H]2C)ccc1O | Active | –
COc1cc(-c2oc(-c3ccc(O)c(OC)c3)c(C)c2C)ccc1O | Active | –
COc1ccc([C@H]2O[C@@H](c3ccc(OC)cc3)[C@@H](C)[C@H]2C)cc1 | Active | –
COc1ccc(-c2oc(-c3ccc(OC)cc3)c(C)c2C)cc1 | Active | –
COc1cc(C2OC(c3ccc4c(c3)OCO4)C(C)C2C)ccc1O (racemic) | Active | Active
Cc1c(-c2ccc(O)cc2)oc(-c2ccc(O)cc2)c1C | Active | –
COc1cc([C@H]2O[C@H](c3ccc4c(c3)OCO4)[C@@H](C)[C@@H]2C)ccc1O | Active | Active
C[C@@H]1[C@H](C)[C@H](c2ccc(O)cc2)O[C@@H]1c1ccc(O)cc1 | Active | –
c1cc2c(cc1[C@@H]1CC[C@H](c3ccc4c(c3)OCO4)O1)OCO2 | Active | –
COc1cc(-c2oc(-c3ccc4c(c3)OCO4)c(C)c2C)ccc1O | Active | –
Cc1ccc(-c2oc(-c3ccc(C)cc3)c(C)c2C)cc1 | Active | –
Cc1ccc([C@H]2O[C@@H](c3ccc(C)cc3)[C@@H](C)[C@H]2C)cc1 | Active | –
C[C@@H]1[C@H](C)CO[C@@H]1c1ccc2c(c1)OCO2 | inactive | –
COc1cc([C@H]2O[C@@H](c3ccc4c(c3)OCO4)[C@@H](C)[C@H]2C)ccc1O | Active | –
